Measured values taken from ChEMBL document CHEMBL5376013, “Design, synthesis and biological evaluation of novel morpholinopyrimidine-5-carbonitrile derivatives as dual PI3K/mTOR inhibitors” (RSC Med Chem, 2024).

What was measured:
Assay type in all cases: functional
Conditions in all cases: read-out: GI
CCRF-CEM = assay: Antitumor activity against human CCRF-CEM cells assessed as growth inhibition at 10 uM relative to control
Outline: (§1)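 After drug addition, plates were incubated 48 h at 37 °C under 5% CO2. Adherent cells were fixed with cold TCA (10% final, 60 min, 4 °C) and suspension cells with 16% final TCA. Staining used 0.4% SRB in 1% acetic acid, solubilized in 10 mM trizma, read at A515. Percent growth was calculated from time-zero, control and treated absorbances.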

HL-60 = assay: Antitumor activity against human HL-60 cells assessed as growth inhibition at 10 uM relative to control; outline: as §1
K562 = assay: Antitumor activity against human K562 cells assessed as growth inhibition at 10 uM relative to control; outline: as §1
MOLT-4 = assay: Antitumor activity against human MOLT-4 cells assessed as growth inhibition at 10 uM relative to control; outline: as §1
RPMI-8226 = assay: Antitumor activity against human RPMI-8226 cells assessed as growth inhibition at 10 uM relative to control; outline: as §1
SR = assay: Antitumor activity against human SR cells assessed as growth inhibition at 10 uM relative to control
Outline: (§2)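 Drug exposure 48 h at 37 °C, 5% CO2. Adherent cells fixed with cold TCA (10% final), suspension cells with TCA (16% final). Stained with 0.4% SRB in 1% acetic acid, dissolved in 10 mM Tris, A515. Growth relative to time-zero and untreated control.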

A549 = assay: Antitumor activity against human A549 cells assessed as growth inhibition at 10 uM relative to control; outline: as §1
EKVX = assay: Antitumor activity against human EKVX cells assessed as growth inhibition at 10 uM relative to control; outline: as §1
HOP-62 = assay: Antitumor activity against human HOP-62 cells assessed as growth inhibition at 10 uM relative to control; outline: as §1
NCI-H226 = assay: Antitumor activity against human NCI-H226 cells assessed as growth inhibition at 10 uM relative to control; outline: as §1
NCI-H23 = assay: Antitumor activity against human NCI-H23 cells assessed as growth inhibition at 10 uM relative to control; outline: as §1
NCI-H322M = assay: Antitumor activity against human NCI-H322M cells assessed as growth inhibition at 10 uM relative to control; outline: as §1
NCI-H460 = assay: Antitumor activity against human NCI-H460 cells assessed as growth inhibition at 10 uM relative to control; outline: as §1
NCI-H522 = assay: Antitumor activity against human NCI-H522 cells assessed as growth inhibition at 10 uM relative to control; outline: as §1
COLO 205 = assay: Antitumor activity against human COLO 205 cells assessed as growth inhibition at 10 uM relative to control; outline: as §1
HCC 2998 = assay: Antitumor activity against human HCC 2998 cells assessed as growth inhibition at 10 uM relative to control; outline: as §1
HCT-116 = assay: Antitumor activity against human HCT-116 cells assessed as growth inhibition at 10 uM relative to control; outline: as §1
HCT-15 = assay: Antitumor activity against human HCT-15 cells assessed as growth inhibition at 10 uM relative to control; outline: as §1
HT-29 = assay: Antitumor activity against human HT-29 cells assessed as growth inhibition at 10 uM relative to control; outline: as §1
KM12 = assay: Antitumor activity against human KM12 cells assessed as growth inhibition at 10 uM relative to control; outline: as §1
SW-620 = assay: Antitumor activity against human SW-620 cells assessed as growth inhibition at 10 uM relative to control; outline: as §2
SF-539 = assay: Antitumor activity against human SF-539 cells assessed as growth inhibition at 10 uM relative to control; outline: as §1
SNB-19 = assay: Antitumor activity against human SNB-19 cells assessed as growth inhibition at 10 uM relative to control; outline: as §2
SNB-75 = assay: Antitumor activity against human SNB-75 cells assessed as growth inhibition at 10 uM relative to control; outline: as §2
U-251 = assay: Antitumor activity against human U-251 cells assessed as growth inhibition at 10 uM relative to control; outline: as §2
LOX IMVI = assay: Antitumor activity against human LOX IMVI cells assessed as growth inhibition at 10 uM relative to control; outline: as §1
Malme-3M = assay: Antitumor activity against human Malme-3M cells assessed as growth inhibition at 10 uM relative to control; outline: as §1
MDA-MB-435 = assay: Antitumor activity against human MDA-MB-435 cells assessed as growth inhibition at 10 uM relative to control; outline: as §1
SK-MEL-2 = assay: Antitumor activity against human SK-MEL-2 cells assessed as growth inhibition at 10 uM relative to control; outline: as §1
SK-MEL-28 = assay: Antitumor activity against human SK-MEL-28 cells assessed as growth inhibition at 10 uM relative to control; outline: as §2
SK-MEL-5 = assay: Antitumor activity against human SK-MEL-5 cells assessed as growth inhibition at 10 uM relative to control; outline: as §2
IGROV-1 = assay: Antitumor activity against human IGROV-1 cells assessed as growth inhibition at 10 uM relative to control; outline: as §1
OVCAR-3 = assay: Antitumor activity against human OVCAR-3 cells assessed as growth inhibition at 10 uM relative to control; outline: as §1
OVCAR-5 = assay: Antitumor activity against human OVCAR-5 cells assessed as growth inhibition at 10 uM relative to control; outline: as §1
OVCAR-8 = assay: Antitumor activity against human OVCAR-8 cells assessed as growth inhibition at 10 uM relative to control; outline: as §1
786-0 = assay: Antitumor activity against human 786-0 cells assessed as growth inhibition at 10 uM relative to control; outline: as §1
CAKI-1 = assay: Antitumor activity against human CAKI-1 cells assessed as growth inhibition at 10 uM relative to control; outline: as §1
RXF 393 = assay: Antitumor activity against human RXF 393 cells assessed as growth inhibition at 10 uM relative to control; outline: as §1
SN12C = assay: Antitumor activity against human SN12C cells assessed as growth inhibition at 10 uM relative to control; outline: as §2
UO-31 = assay: Antitumor activity against human UO-31 cells assessed as growth inhibition at 10 uM relative to control; outline: as §2
MCF7 = assay: Antitumor activity against human MCF7 cells assessed as growth inhibition at 10 uM relative to control; outline: as §1
MDA-MB-231 = assay: Antitumor activity against human MDA-MB-231 cells assessed as growth inhibition at 10 uM relative to control; outline: as §1
Hs-578T = assay: Antitumor activity against human Hs-578T cells assessed as growth inhibition at 10 uM relative to control; outline: as §1
BT-549 = assay: Antitumor activity against human BT-549 cells assessed as growth inhibition at 10 uM relative to control; outline: as §1
T47D = assay: Antitumor activity against human T47D cells assessed as growth inhibition at 10 uM relative to control; outline: as §2
MDA-MB-468 = assay: Antitumor activity against human MDA-MB-468 cells assessed as growth inhibition at 10 uM relative to control; outline: as §1

## N#Cc1c(-c2ccc(Cl)cc2)nc(N/N=C2/C(=O)Nc3ccc(Br)cc32)nc1N1CCOCC1
CCRF-CEM
  inhibition of growth at 10 µM: < 1%
HL-60
  inhibition of growth at 10 µM: < 1%
K562
  inhibition of growth at 10 µM: < 1%
MOLT-4
  inhibition of growth at 10 µM: < 1%
RPMI-8226
  inhibition of growth at 10 µM: < 1%
SR
  inhibition of growth at 10 µM: < 1%
A549
  inhibition of growth at 10 µM: < 1%
EKVX
  inhibition of growth at 10 µM: < 1%
HOP-62
  inhibition of growth at 10 µM: < 1%
NCI-H226
  inhibition of growth at 10 µM: < 1%
NCI-H23
  inhibition of growth at 10 µM: 11.9%
NCI-H322M
  inhibition of growth at 10 µM: < 1%
NCI-H460
  inhibition of growth at 10 µM: < 1%
NCI-H522
  inhibition of growth at 10 µM: < 1%
COLO 205
  inhibition of growth at 10 µM: 1%
HCC 2998
  inhibition of growth at 10 µM: < 1%
HCT-116
  inhibition of growth at 10 µM: 16.8%
HCT-15
  inhibition of growth at 10 µM: 1%
HT-29
  inhibition of growth at 10 µM: < 1%
KM12
  inhibition of growth at 10 µM: < 1%
SW-620
  inhibition of growth at 10 µM: < 1%
SF-539
  inhibition of growth at 10 µM: < 1%
SNB-19
  inhibition of growth at 10 µM: < 1%
SNB-75
  inhibition of growth at 10 µM: < 1%
U-251
  inhibition of growth at 10 µM: 33.6%
LOX IMVI
  inhibition of growth at 10 µM: 14.6%
Malme-3M
  inhibition of growth at 10 µM: < 1%
MDA-MB-435
  inhibition of growth at 10 µM: < 1%
SK-MEL-2
  inhibition of growth at 10 µM: < 1%
SK-MEL-28
  inhibition of growth at 10 µM: < 1%
SK-MEL-5
  inhibition of growth at 10 µM: < 1%
IGROV-1
  inhibition of growth at 10 µM: < 1%
OVCAR-3
  inhibition of growth at 10 µM: < 1%
OVCAR-5
  inhibition of growth at 10 µM: < 1%
OVCAR-8
  inhibition of growth at 10 µM: < 1%
786-0
  inhibition of growth at 10 µM: < 1%
CAKI-1
  inhibition of growth at 10 µM: < 1%
RXF 393
  inhibition of growth at 10 µM: < 1%
SN12C
  inhibition of growth at 10 µM: < 1%
UO-31
  inhibition of growth at 10 µM: 28.7%
MCF7
  inhibition of growth at 10 µM: 1%
MDA-MB-231
  inhibition of growth at 10 µM: 14.2%
Hs-578T
  inhibition of growth at 10 µM: < 1%
BT-549
  inhibition of growth at 10 µM: < 1%
T47D
  inhibition of growth at 10 µM: < 1%
MDA-MB-468
  inhibition of growth at 10 µM: < 1%

## N#Cc1c(-c2ccc(Cl)cc2)nc(N/N=C/c2ccc[nH]2)nc1N1CCOCC1
CCRF-CEM
  inhibition of growth at 10 µM: 79.2%
HL-60
  inhibition of growth at 10 µM: 97.7%
K562
  inhibition of growth at 10 µM: 55.8%
MOLT-4
  inhibition of growth at 10 µM: 82.6%
RPMI-8226
  inhibition of growth at 10 µM: 93.6%
SR
  inhibition of growth at 10 µM: 68.8%
A549
  inhibition of growth at 10 µM: 45.6%
EKVX
  inhibition of growth at 10 µM: 34%
HOP-62
  inhibition of growth at 10 µM: 58.4%
NCI-H226
  inhibition of growth at 10 µM: 31.1%
NCI-H23
  inhibition of growth at 10 µM: < 1%
NCI-H322M
  inhibition of growth at 10 µM: < 1%
NCI-H460
  inhibition of growth at 10 µM: 63.3%
NCI-H522
  inhibition of growth at 10 µM: 91.7%
COLO 205
  inhibition of growth at 10 µM: 18.4%
HCC 2998
  inhibition of growth at 10 µM: < 1%
HCT-116
  inhibition of growth at 10 µM: < 1%
HCT-15
  inhibition of growth at 10 µM: 21.1%
HT-29
  inhibition of growth at 10 µM: 33.8%
KM12
  inhibition of growth at 10 µM: 63.5%
SW-620
  inhibition of growth at 10 µM: 10.8%
SF-539
  inhibition of growth at 10 µM: 66.6%
SNB-19
  inhibition of growth at 10 µM: 25.8%
SNB-75
  inhibition of growth at 10 µM: < 1%
U-251
  inhibition of growth at 10 µM: < 1%
LOX IMVI
  inhibition of growth at 10 µM: 12.2%
Malme-3M
  inhibition of growth at 10 µM: < 11.1%
MDA-MB-435
  inhibition of growth at 10 µM: < 1%
SK-MEL-2
  inhibition of growth at 10 µM: < 1%
SK-MEL-28
  inhibition of growth at 10 µM: < 1%
SK-MEL-5
  inhibition of growth at 10 µM: 14.8%
IGROV-1
  inhibition of growth at 10 µM: 32.6%
OVCAR-3
  inhibition of growth at 10 µM: 54.4%
OVCAR-5
  inhibition of growth at 10 µM: < 1%
OVCAR-8
  inhibition of growth at 10 µM: 14.9%
786-0
  inhibition of growth at 10 µM: 76.1%
CAKI-1
  inhibition of growth at 10 µM: < 1%
RXF 393
  inhibition of growth at 10 µM: < 1%
SN12C
  inhibition of growth at 10 µM: 59.9%
UO-31
  inhibition of growth at 10 µM: 85.2%
MCF7
  inhibition of growth at 10 µM: < 29.3%
MDA-MB-231
  inhibition of growth at 10 µM: 20.3%
Hs-578T
  inhibition of growth at 10 µM: < 1%
BT-549
  inhibition of growth at 10 µM: 83.1%
T47D
  inhibition of growth at 10 µM: 35.1%
MDA-MB-468
  inhibition of growth at 10 µM: 21.8%
